Each structure is given as a SMILES string. The source made the active and inactive calls. The rule behind the calls is not given here.

Our source for the EC50 and Inhibition rate values is ChEMBL document CHEMBL1134988, “Prodrugs of 4'-demethyl-4-deoxypodophyllotoxin: synthesis and evaluation of the antitumor activity” (2002).

One assay relates to A549. Kind of assay: In vitro cytotoxicity against A549 (human lung carcinoma) cell line. Format: functional. To be noted: read-out: ED50 (the source's name).
For a further assay, the system named is MCF7. Kind of assay: In vitro cytotoxicity against MCF-7 (human breast carcinoma) cell line. Format: functional. The conditions noted are these: read-out: ED50 (the source's name).
Assay [1] deals with Mus musculus. Kind of assay: Antitumor activity against Lewis lung carcinoma (LLC) cells transplanted s.c. into the auxiliary region of the BDF1 mice at a maximum tolerated dose of 0.42 mmol/kg/day. Format: functional. In a few lines: (§1)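 BDF1 mice carried sc LLC grafts in the axillary region. Starting 24 h after implantation, doses were given ip on days 1, 5 and 9. Tumour length and width were measured on day 17 and TV = L×W²/2. Inhibition rate (%) was the reduction in mean TV relative to the control group.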

The next assay has as its system SK-MEL-2. The experiment in a line: In vitro cytotoxicity against SK-MEL-2 (human melanoma) cell line. Format: functional. The conditions noted are these: read-out: ED50 (the source's name).
The subject of assay [2] is Mus musculus. The experiment in a line: Antitumor activity against Lewis lung carcinoma (LLC) cells transplanted s.c. into the auxiliary region of the BDF1 mice at a formulable dose of 0.06 mmol/kg/day. Format: functional. Summed up:
(§2)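 LLC cells implanted sc in the axillary region of BDF1 mice. Dosing began 24 h later: ip injection on days 1, 5 and 9 in 5% DMSO/15% Cremophore in saline. Tumour length and width measured on day 17, with TV = L×W²/2. IR (%) = (mean control TV − mean treated TV)/mean control TV × 100.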

In assay [3] the test system is Mus musculus. The experiment in a line: Antitumor activity against Lewis lung carcinoma (LLC) cells transplanted s.c. into the auxiliary region of the BDF1 mice at a maximum tolerated dose of 0.3 mmol/kg/day. Format: functional. In a few lines: as §1
Assay [4] deals with Mus musculus. Kind of assay: Antitumor activity against Lewis lung carcinoma (LLC) cells transplanted s.c. into the auxiliary region of the BDF1 mice at a formulable dose of 0.06 mmol/kg/day; Not active. Format: functional, organism-based. In a few lines:
as §2

The test system of assay [5] is Mus musculus. The experiment in a line: Antitumor activity against Lewis lung carcinoma (LLC) cells transplanted s.c. into the auxiliary region of the BDF1 mice at a maximum tolerated dose of 0.06 mmol/kg/day. Format: functional. Summed up: as §1
The test system of assay [6] is Mus musculus. The experiment in a line: Antitumor activity against Lewis lung carcinoma (LLC) cells transplanted s.c. into the auxiliary region of the BDF1 mice at a maximum tolerated dose of 0.36 mmol/kg/day. Format: functional. Summed up:
as §1

For the molecule `COc1cc([C@@H]2c3cc4c(cc3C[C@H]3COC(=O)[C@@H]32)OCO4)cc(OC)c1OC(=O)CCCCCCCN`, the EC50 stood at 74 nM in the assay with A549, 69 nM with MCF7 and 61 nM in the assay on SK-MEL-2. In the assay on Mus musculus [1], this molecule returned an Inhibition rate of 80%.

On to `COc1cc([C@@H]2c3cc4c(cc3C[C@H]3COC(=O)[C@@H]32)OCO4)cc(OC)c1OC(=O)Nc1ccc(F)cc1`, for which the EC50 in the assay on A549 was found to be 86 nM; in the assay on MCF7 it was 76 nM; in the assay with SK-MEL-2, 78 nM. Besides, the Inhibition rate in the assay with Mus musculus [2] is listed as 69%.

`COc1cc([C@@H]2c3cc4c(cc3C[C@H]3COC(=O)[C@@H]32)OCO4)cc(OC)c1OCc1ccc(N)cc1`: the EC50 was 114 nM in the assay with A549, 99 nM in the assay on MCF7 and 152 nM in the assay with SK-MEL-2. The same molecule gave an Inhibition rate with Mus musculus [3] of 80%.

In the case of `CCNC(=O)Oc1c(OC)cc([C@@H]2c3cc4c(cc3C[C@H]3COC(=O)[C@@H]32)OCO4)cc1OC`, the EC50 in the assay on A549 was found to be 132 nM; in the assay with MCF7, 142 nM; with SK-MEL-2, 143 nM. The Inhibition rate entry in the assay with Mus musculus [4] was “inactive”.

For `COc1cc([C@@H]2c3cc4c(cc3C[C@H]3COC(=O)[C@@H]32)OCO4)cc(OC)c1OC(=O)CCCCCN`, the EC50 stood at 89 nM in the assay on A549, 72 nM with MCF7 and 77 nM in the assay on SK-MEL-2. The Inhibition rate in the assay with Mus musculus [5] was 89%.

For `COc1cc([C@@H]2c3cc4c(cc3C[C@H]3COC(=O)[C@@H]32)OCO4)cc(OC)c1OC(=O)[C@@H](N)Cc1ccccc1`, the EC50 in the assay on A549 was found to be 87 nM; in the assay with MCF7, 72 nM; in the assay on SK-MEL-2, 59 nM. In the assay on Mus musculus [6], the Inhibition rate was 80%.

On to `COc1cc([C@@H]2c3cc4c(cc3C[C@H]3COC(=O)[C@@H]32)OCO4)cc(OC)c1OC(=O)CCCN`, for which the EC50 in the assay with A549 was determined as 92 nM; in the assay on MCF7, 89 nM; in the assay with SK-MEL-2, 91 nM. The same molecule returned an Inhibition rate in the assay with Mus musculus [6] of 85%.

Turning to `COc1cc([C@@H]2c3cc4c(cc3C[C@H]3COC(=O)[C@@H]32)OCO4)cc(OC)c1OC(=O)NC(C)C`, the EC50 in the assay with A549 was determined as 153 nM; in the assay with MCF7, 166 nM; in the assay on SK-MEL-2, 165 nM. Moreover, in the assay on Mus musculus [4], the Inhibition rate result was “inactive”.

`COc1cc([C@@H]2c3cc4c(cc3C[C@H]3COC(=O)[C@@H]32)OCO4)cc(OC)c1O` [4'-DEMETHYLDEOXYPODOPHYLLOTOXIN]: the figures for the EC50 with A549, in the assay with MCF7 and in the assay with SK-MEL-2 were 15 nM, 18 nM and 12 nM, respectively. In the assay on Mus musculus [2], this molecule displayed an Inhibition rate of 13%.

Turning to `COc1cc([C@@H]2c3cc4c(cc3C[C@H]3COC(=O)[C@@H]32)OCO4)cc(OC)c1OC(=O)NCCO`, the EC50 is 62 nM in the assay with A549, 46 nM in the assay on MCF7 and 59 nM in the assay on SK-MEL-2. In the assay on Mus musculus [2], this molecule came in with an Inhibition rate of 95%.

Regarding `COc1cc([C@@H]2c3cc4c(cc3C[C@H]3COC(=O)[C@@H]32)OCO4)cc(OC)c1OC(=O)[C@H](C)N`, the results for the EC50 with A549, with MCF7 and with SK-MEL-2 were 22 nM, 11 nM and 9 nM, respectively. The molecule further showed an Inhibition rate in the assay on Mus musculus [3] of 41%.

On to `COc1cc([C@@H]2c3cc4c(cc3C[C@H]3COC(=O)[C@@H]32)OCO4)cc(OC)c1OC(=O)OCCCl`, for which the EC50 in the assay on A549 was found to be 92 nM; in the assay on MCF7, 88 nM; in the assay on SK-MEL-2, 72 nM.

As to `COc1ccc(NC(=O)Oc2c(OC)cc([C@@H]3c4cc5c(cc4C[C@H]4COC(=O)[C@@H]43)OCO5)cc2OC)cc1`, the values for the EC50 with A549, in the assay on MCF7 and in the assay on SK-MEL-2 were 96 nM, 93 nM and 89 nM, respectively. In addition, the Inhibition rate result in the assay with Mus musculus [4] is “inactive”.

As to `COc1cc([C@@H]2c3cc4c(cc3C[C@H]3COC(=O)[C@@H]32)OCO4)cc(OC)c1OC` [DESOXYPODOPHYLLOTOXIN], the EC50 with A549 was 23 nM; in the assay with MCF7, 11 nM; in the assay on SK-MEL-2, 14 nM. The molecule also had an Inhibition rate with Mus musculus [2] of 59%.

For `COc1cc([C@@H]2c3cc4c(cc3C[C@H]3COC(=O)[C@@H]32)OCO4)cc(OC)c1OC(=O)CCN`, the EC50 in the assay with A549 was found to be 97 nM; in the assay on MCF7 it was 83 nM; in the assay with SK-MEL-2 it was 79 nM. Further, the Inhibition rate in the assay with Mus musculus [3] was found to be 85%.

Consider `COc1cc([C@@H]2c3cc4c(cc3C[C@H]3COC(=O)[C@@H]32)OCO4)cc(OC)c1OC(=O)CN`, for which the EC50 worked out at 12 nM in the assay on A549, 31 nM in the assay with MCF7 and 34 nM in the assay on SK-MEL-2. Moreover, the Inhibition rate with Mus musculus [3] came to 33%.

Turning to `COc1cc([C@@H]2c3cc4c(cc3C[C@H]3COC(=O)[C@@H]32)OCO4)cc(OC)c1OC(=O)NC1CCCCC1`, the results for the EC50 in the assay on A549, in the assay on MCF7 and in the assay on SK-MEL-2 were 163 nM, 197 nM and 152 nM, respectively. Further, the Inhibition rate result in the assay with Mus musculus [4] was “inactive”.

Take `COc1cc([C@@H]2c3cc4c(cc3[C@@H](O[C@@H]3O[C@@H]5CO[C@@H](C)O[C@H]5[C@H](O)[C@H]3O)[C@H]3COC(=O)[C@H]23)OCO4)cc(OC)c1O` [ETOPOSIDE]: the EC50 in the assay with A549 worked out at 1900 nM. This molecule came in with an Inhibition rate with Mus musculus [2] of 78%.
